Measured values gathered from unrelated publications.
Observed: metabolic stability
Medium: liver microsomes

With `O=C1c2ccccc2C(=O)N1CCCN1CCN(C(c2ccc(F)cc2)c2ccc(F)cc2)CC1` the microsomal CLint was 101 µL/min/mg (rat; 100 ng/mL).
The microsomal CLint of `COc1ccc(Cn2cc(CO[C@@H]3O[C@H]4[C@H](OC[C@H]4O)[C@H]3O)nn2)cc1` is reported as under 14.4 µL/min/mg (rat).
`O=C(Nc1ccc(OC(F)(F)Cl)cc1)c1cnc(N2CC[C@@H](O)C2)c(-c2ccn[nH]2)c1` gave a microsomal CLint of 12.9 µL/min/mg (rat; 1 µM, pH 7.4).
The microsomal CLint of `N#Cc1ccc(C[C@H](Nc2nnc(-c3ccc(Br)cc3)o2)C(=O)N2CCc3ccccc32)cc1` is reported as 25.7 µL/min/mg (rat; 10 µM, pH 7.4).
The microsomal CLint of `Cc1[nH]c(C)c(S(=O)(=O)Nc2ccc(C(F)(F)F)c(Cl)c2Cl)c1C(=O)N1CCC(F)(F)C1` is reported as 21.8 µL/min/mg (rat).
With `COCC(=O)N1CCC[C@H](C(=O)NCc2nc(-c3ccc(-c4ccccc4)cc3)cs2)C1` the microsomal CLint was 194 µL/min/mg (male Sprague-Dawley rat; 0.5 µM).
With `N#Cc1ccc(C[C@H](Nc2c(Nc3ccc(F)cc3)c(=O)c2=O)C(=O)N2CCc3ccccc32)cc1` the microsomal CLint was 34.6 µL/min/mg (rat; 10 µM, pH 7.4).
`COCC(=O)N1CCC[C@H](C(=O)NCc2nc(-c3ccc(OC)cc3)cs2)C1` gave a microsomal CLint of 39 µL/min/mg (male Sprague-Dawley rat; 0.5 µM).
For `N#Cc1ccc(C[C@H](Nc2nnc(-c3ccc(F)cc3)s2)C(=O)N2CCc3ccccc32)cc1`, the microsomal CLint was 35.9 µL/min/mg (rat; 10 µM, pH 7.4).
For `COCC(=O)N1CCC[C@H](C(=O)NCc2nc(-c3ccc(C)nc3)cs2)C1`, the microsomal CLint was 6.3 µL/min/mg (male Sprague-Dawley rat; 0.5 µM).
The microsomal CLint of `N#Cc1ccc(C[C@H](Nc2c(Nc3ccc(Br)cc3)c(=O)c2=O)C(=O)N2CCc3ccccc32)cc1` is reported as 18.1 µL/min/mg (rat; 10 µM, pH 7.4).
`Cc1[nH]c(C)c(S(=O)(=O)Nc2ccc(C(F)(F)F)c(Cl)c2)c1C(=O)N(C)C` gave a microsomal CLint of 122 µL/min/mg (rat).
The microsomal CLint of `Cc1cccc(-c2nnc(N[C@@H](Cc3ccc(C#N)cc3)C(=O)N3CCc4ccccc43)o2)c1` is reported as 38.5 µL/min/mg (rat; 10 µM, pH 7.4).
`O=C(NCc1nc(-c2ccccc2)cs1)[C@H]1CCCN(C(=O)COCC(F)F)C1` has a microsomal CLint of 85 µL/min/mg (male Sprague-Dawley rat; 0.5 µM).
The microsomal CLint of `CONC(=O)c1cccc2c1cc(C)n2-c1nc2c(c(NCc3ccccc3)n1)CCCN2` is reported as 413 µL/min/mg (rat; 1 µM, pH 7.4).
For `CN1CCC[C@H](OCC(=O)N2CCC[C@H](C(=O)NCc3nc(-c4ccc(C(F)(F)F)cc4)cs3)C2)C1`, the microsomal CLint was 33 µL/min/mg (male Sprague-Dawley rat; 0.5 µM).
For `CCOc1c([C@H](C)n2nc(C)c3c(N)ncnc32)cc(Cl)c(F)c1[C@@H]1CNC(=O)C1`, the microsomal CLint was 2.4 µL/min/mg (rat; 0.5 µM, pH 7.4).
